Screening results as filed in PubChem.
Platelet DG rel: modulates dense granule release in human platelets; AID 1663; 300,000 compounds, 0.22% hits; inhibition, %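 (compounds screened at 7.5 µM in platelet-rich plasma)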; human platelet-rich plasma, SFLLRN dense granule ATP release, luminescence;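 active means mean replicate score, as percent of positive control, at or above 50; inconclusive means mean below 50 but at least one replicate at or above 50; inactive means mean and every replicate below 50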
VLA-4 inh: inhibition in a human VLA-4 binding assay; 330,000 compounds, 0.2% hits; VLA-4 expressing cells, ligand binding flow cytometry; P13612; inhibition, % (about 7 µM as worked out from the volumes in the protocol); in the data active means inhibition above about 50%
Target sequence (P13612 whole entry, looked up): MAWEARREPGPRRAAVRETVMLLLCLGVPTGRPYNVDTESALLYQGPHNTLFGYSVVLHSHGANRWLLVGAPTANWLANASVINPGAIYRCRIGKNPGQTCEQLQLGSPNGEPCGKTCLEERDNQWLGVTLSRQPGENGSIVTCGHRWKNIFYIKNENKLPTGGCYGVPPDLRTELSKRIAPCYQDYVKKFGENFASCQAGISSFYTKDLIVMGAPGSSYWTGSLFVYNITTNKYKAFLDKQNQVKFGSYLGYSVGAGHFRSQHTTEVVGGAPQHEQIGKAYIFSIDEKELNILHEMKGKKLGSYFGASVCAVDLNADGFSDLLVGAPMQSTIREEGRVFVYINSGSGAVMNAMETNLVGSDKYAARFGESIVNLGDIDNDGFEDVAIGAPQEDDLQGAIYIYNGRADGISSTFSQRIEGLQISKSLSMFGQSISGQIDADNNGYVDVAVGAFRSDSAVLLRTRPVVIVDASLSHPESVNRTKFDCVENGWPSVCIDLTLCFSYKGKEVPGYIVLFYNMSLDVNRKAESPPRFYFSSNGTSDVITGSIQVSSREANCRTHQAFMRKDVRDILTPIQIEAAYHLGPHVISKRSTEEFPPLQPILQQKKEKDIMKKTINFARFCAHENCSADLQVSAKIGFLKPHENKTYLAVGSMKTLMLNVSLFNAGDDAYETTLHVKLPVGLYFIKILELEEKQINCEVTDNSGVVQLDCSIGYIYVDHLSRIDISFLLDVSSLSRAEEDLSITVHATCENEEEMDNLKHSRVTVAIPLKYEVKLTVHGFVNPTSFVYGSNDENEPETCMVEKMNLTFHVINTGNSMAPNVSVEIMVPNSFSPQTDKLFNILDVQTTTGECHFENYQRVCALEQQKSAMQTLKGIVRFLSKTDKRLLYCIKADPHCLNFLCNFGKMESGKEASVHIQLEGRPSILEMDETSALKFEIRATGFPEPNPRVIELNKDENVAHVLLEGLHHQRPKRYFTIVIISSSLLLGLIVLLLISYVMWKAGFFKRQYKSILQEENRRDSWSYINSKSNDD
SENP1 FRET inh: SENP1 (human) catalytic domain inhibition; Q9P0U3; recombinant SENP1 catalytic domain, CyPet-SUMO1-YPet FRET cleavage; AID 624204; inhibition, % at 10 µM; 360,000 compounds, 0.21% hits;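 active means inhibition at least 30% at 10 µM, raw YFP signal under a set limit, fluorescence ratio 0.5 to 1.5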
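Test system: human SENP1 catalytic domain; medium: Tris pH 8 buffer plus EDTA, NaCl, BME, BSA, NP40, catalase; incubation: 50 min reaction at room temperature; technique: FRET, CFP and YFP emission; controls: no-enzyme low control and enzyme-plus-DMSO high control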
Myeloid diff 2: compounds promoting myeloid differentiation | ER-HoxA9 myeloid progenitors, lysozyme-GFP differentiation, flow cytometry | calls only at 10 µM | 360,000 compounds, 1% hits;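 active means normalized GFP-positive differentiation at or above the plate's own cutoff, the solvent-only control mean plus 3 SD; inconclusive means no clear call, values can overlap the other calls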;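 further: cells exposed to compound for four days before flow analysis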
A number is an active result; n = inactive; u = inconclusive; x = no result shown; + = active, no number. Shown are actives, neighbours in structure and some others; about 1.5% of the full set was active somewhere.

SMILES	Platelet DG rel	VLA-4 inh	SENP1 FRET inh	Myeloid diff 2
O=S(=O)(CCNCc1ccccc1)NC1CCCCC1	x	x	n	n
CN(C(=O)CC1C(=O)NCCN1Cc1ccc(F)c(F)c1)C1CCCCC1 (stereo not given)	n	n	n	n
Cc1ccc2[nH]c3c(c2c1)CN(C(=O)CN1CCSCC1)CC3	n	x	x	x
COc1ccc(-n2nnnc2C(c2ccccc2OC(F)(F)F)N2CCN(C/C=C/c3ccccc3)CC2)cc1 (stereo not given)	x	x	n	+
O=C(CN(Cc1ccc(F)cc1)C(=O)CCC(=O)Nc1nccs1)NCc1ccccc1	n	n	n	n
COC(=O)C1=C(C)N(Cc2ccccc2)C(=NCCc2cccnc2)N[C@H]1c1ccc(Br)cc1	x	n	n	+
COc1cccc(NC(=O)COC(=O)c2ccccc2C(=O)N(C)c2ccccc2)c1	x	n	n	n
NC(Cc1ccc(C(F)(F)F)cc1)c1csc(NC(=O)Nc2ccccc2Oc2ccccc2)n1 (stereo not given)	x	x	n	+
CCS(=O)(=O)c1nc(S(=O)(=O)c2ccc(C)cc2)c(N2CC(C)OC(C)C2)s1 (stereo not given)	n	n	n	+
COc1ccc(Cl)cc1NC(=O)C1CC(=O)N(C2CCCCC2)C1 (stereo not given)	n	n	n	+
O=C(N[C@H]1C/C=C\C[C@@H](CC(=O)N(CCO)Cc2ccccc2)C(=O)NC[C@H](c2ccccc2)OC1=O)OCC1c2ccccc2-c2ccccc21	x	n	n	+
CC(=O)NS(=O)(=O)c1ccc(NC(=O)c2oc3c(Cl)cccc3c2C)cc1	n	n	x	x
O=C(NCCOc1ccc(Cl)cc1)c1ccco1	n	n	n	n
O=C(Nc1nc2ccccc2[nH]1)c1ccccc1F	87	n	n	n
CN(C)c1ccc(/C=C2\N=C(c3ccc(Cl)c([N+](=O)[O-])c3)NC2=O)cc1	n	n	65	+
c1ccc2nc(-c3ccc(N4CCOCC4)cc3)ccc2c1	57	n	n	n
COCCn1c(SCc2ccc(OC)c(F)c2)nnc1-c1ccncc1	n	n	n	n
CN1CCN(c2ccc(-c3ccc4ccccc4n3)cc2)CC1	79	x	n	+
O=C/C(=C\Nc1ccccn1)c1nc2cc(Cl)ccc2o1	n	n	n	+
CC(=O)Nc1cccc(N/C=C(\C=O)c2nc3ccccc3o2)c1	n	n	n	+
N=c1c2c3c(sc2nc2n1CCC2)CCCC3	n	n	n	n
Clc1ccc(/C=N/NC2=Nc3cccc4cccc2c34)cc1	n	n	n	+
NC(=O)NN=C1CCC(OCc2ccccc2)CC1CC(=O)O (stereo not given)	x	x	n	n
O=S(=O)(NCc1cccnc1)c1ccc2ccccc2c1	n	n	n	n
CC(C)c1nnc(NC(=O)CCC(=O)NC2CC2)s1	55	n	n	n
SMILES	Platelet DG rel	VLA-4 inh	SENP1 FRET inh	Myeloid diff 2
O=C1CC(c2ccco2)CC(O)=C1C=Nc1cc(Cl)ccc1Cl (stereo not given)	n	n	n	n
CC[N+]1(C)CCC(O)(/C=C/c2ccccc2)C(C(=O)/C=C/c2ccccc2)C1 (stereo not given)	x	x	n	x
COc1cc(C(=O)NNC(=O)Cc2cccs2)cc(OC)c1OC	x	n	n	n
CC1CCCCN1c1nc(-c2ccncc2)nc2ccccc12 (stereo not given)	n	n	n	+
CCOC(=O)c1c(-c2ccccc2)csc1NC(=O)/C(C#N)=C/c1ccc(OC)c(OC)c1	n	n	n	+
Cc1ccc(/C=N/NC(=O)c2cccc(NC(=O)c3ccccc3C)c2)o1	n	n	n	+
O=S(=O)(c1ccccc1)c1nnn2c1nc(NC1CCN(Cc3ccccc3)CC1)c1ccccc12	n	n	n	+
CCOc1ccc(NC(=O)c2ccccc2NC(=O)c2cccnc2)cc1	n	n	n	n
CCCN(CC(=O)Nc1ccccc1C)C(=O)c1ccc2ccccc2n1	n	n	n	n
CCN1C(=O)[C@@H]2[C@@H](c3ccc(-c4ccc(C(C)=O)cc4)cc3)N3CCCC[C@@]3(C(=O)OC)[C@@H]2C1=O	n	n	n	n
O=C(NCc1ccccc1)C1C(c2ccc3c(c2)OCO3)=Nc2ccccc2N1C(=O)c1ccccc1 (stereo not given)	x	x	n	n
N#CC1=C(N)Oc2cc(N)ccc2C1c1ccsc1 (stereo not given)	n	n	n	n
COc1ccc(C(=O)Oc2cc(C)c(CN3CCOCC3)cc2C)cc1OC	n	n	n	x
CC(C)OC(=O)c1cc(C(=O)c2cc(F)ccc2O)coc1=N	n	n	n	+
COC(=O)c1c(C)[nH]c(C(=O)CC#N)c1C	n	n	n	+
CC(C)NC1CCC(Nc2ccnc3cc(Cl)ccc23)CC1 (stereo not given)	x	x	n	+
O=C1c2cc([N+](=O)[O-])ccc2-c2cc(Br)c(N=C(NO)C(F)(F)F)cc21	x	x	69	n
Cc1ccc(-c2csc(N3CCN(S(=O)(=O)c4ccc5c(c4)NC(=O)CO5)CC3)n2)cc1	n	n	n	n
CCOC(=O)C1(CCOc2ccccc2)CCN(CC=C(C)C)CC1	n	n	n	+
Cc1cccc2sc(NC(=O)c3ccc(OCC4CCCO4)cc3)nc12 (stereo not given)	n	n	n	n
O=C(NCc1cccnc1)C(C(=O)c1ccc(F)cc1)n1ccccc1=O (stereo not given)	n	n	n	n
O=C(OCc1cccc(Cl)c1)c1cc(S(=O)(=O)N2CCCCC2)ccc1N1CCOCC1	n	n	n	+
Cc1cc2nc3s/c(=C/c4ccc(-c5ccccc5C(=O)O)o4)c(=O)n3c2cc1C	n	n	n	+
CCC1=[N+](C)c2cccc3cccc(c23)N1C	n	n	n	+
COc1cc2c(cc1OC)C(c1ccc(-c3cc(Cl)ccc3Cl)o1)=NCC2	n	n	n	+
SMILES	Platelet DG rel	VLA-4 inh	SENP1 FRET inh	Myeloid diff 2
Oc1ccc(C[C@H]2CN([C@@H](Cc3cccc(O)c3)CN3CCC[C@@H]3CN3C(=S)NC[C@@H]3Cc3ccccc3)C(=S)N2CC2CCCCC2)cc1	x	x	n	+
N#C/C(=C/c1ccc(O)c(O)c1)c1nc2ccccc2[nH]1	n	n	n	+
CS(=O)(=O)c1ncc(Cl)c(C(=O)Nc2ccc3ccccc3c2)n1	79	x	n	n
COc1cc(-c2nc3cc(C)ccn3c2NC2CCCCC2)ccc1-c1ccc(C(C)=O)cc1	n	n	n	+
COC(=O)c1c(C(=O)OC)c(-c2cccc(Cl)c2)n2c1CS(=O)(=O)C2	n	n	n	+
CN(C)S(=O)(=O)c1cccc(NC(=O)CSc2nnnn2-c2ccccc2)c1	49.8	n	n	n
CC[C@@H]1C=C(C(=O)O)[C@H](c2ccc(Cl)cc2)N1S(=O)(=O)c1ccc(C)cc1	x	n	n	n
C[C@H]1c2cccc(O)c2C(O)=C2C(=O)C3(O)C(O)=C(C(N)=O)C(=O)[C@@H](N(C)C)[C@@H]3[C@@H](O)[C@@H]21 (stereo not given in full)	x	n	n	n
COc1ccc(NC(=O)N2CCCc3ccccc32)cc1	n	n	n	n
CC(=O)c1c(C)[nH]c(C(=O)CN2C(=O)NC(C)(c3ccc(C)cc3)C2=O)c1C (stereo not given)	n	n	n	n
COc1ccccc1CNC(=O)c1ccc2c(=O)n(CCCN3CCCC3=O)c(=S)[nH]c2c1	n	n	n	n
